Screening data as filed in PubChem BioAssay.
L major viab – reduces viability of Leishmania major promastigotes | resazurin fluorescence viability | inhibition, % at 10 µM | actives 9% (n = 200,000);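 further: promastigotes grown with compound for 44 hours at 28 °C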
Diaph act CS – diaphorase activation or chemical reduction counter-screen; Diaphorase/resazurin coupled assay, resorufin fluorescence, 16 min; hits give high values; 1 = vehicle wells, 0 = NADH-free wells; activation factor at 20 µM; actives 0.005% (n = 190,000);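 active means diaphorase activity raised at least twofold by the compound at 20 µM; inactive means activation factor below 2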
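Assay system: Purified diaphorase enzyme from Clostridium kluyveri | Amount: Enzyme 0.07 U/mL final | Dosing: Compound 20 µM once, DMSO 1% | Timing: 16 min reaction at room temperature | Detection: Fluorescence, excitation 544 nm and emission 590 nm | Evaluation: Higher resorufin formation from activation or reduction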
Diaph inh CS – counter-screen for diaphorase-based assays: diaphorase inhibitors and chemical oxidizers; diaphorase resazurin-to-resorufin fluorescence, NADH, 16 min; bacterial (C. kluyveri) enzyme, not human; inhibition, % at 20 µM; actives 0.69% (n = 190,000); AID 1217;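 active means primary screen inhibition at 20 µM above a set limit, cut at about 50% in these data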;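 further: plate controls were DMSO with full reaction for no effect and wells lacking NADH for full effect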
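Assay system: diaphorase enzyme from Clostridium kluyveri. Quantity: enzyme working solution with 0.14 U/mL diaphorase. Schedule: reaction incubation of 16 min at room temperature. Technique: resorufin fluorescence, excitation 544 nm, emission 590 nm. Controls: No-NADH positive control and DMSO neutral control.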
Redox H2O2 prof – compounds producing H2O2 with reducing agent – biochemical, NIH compound library profiling, artefact control for MLSCN library redox annotation, primary screen; DTT-dependent redox cycling H2O2, phenol red/HRP absorbance; 100% = 100 µM peroxide control, 0% = buffer; activation, % at 10 µM; actives 0.03% (n = 200,000); AID 878;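 active means activation of at least 50% relative to the plate's high and low controls in the primary single-dose screen; inactive means activation below 50%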;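 further: compound incubated with DTT at 0.8 mM final as the reducing agent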
PfG6PD inh – PfG6PD (Plasmodium falciparum) enzyme inhibition | AID 504690 | inhibition, % at 20 µM | PfGluPho enzyme, NADPH resazurin-diaphorase fluorescence | actives 0.78% (n = 350,000);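 active means inhibition reaching at least a set limit at 20 µM in the primary screen, cut at about 59% in these data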;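 further: 0% = DMSO wells with substrate and 100% = DMSO wells lacking glucose-6-phosphate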
G6PDH counter – inhibits Leuconostoc G6PDH, flagging false hits in G6PDH-based assays; Purified L. mesenteroides G6PDH, diaphorase/resazurin coupled fluorescence, 45 min; actives 0.12% (n = 200,000); inhibition, % at 5 µM
An asterisk follows results filed as active; x = not tested or not shown. Many of the other results were omitted from the sample, so hits are more common in it than they were. Unless noted, no stated cut-off is given here; in the data, active means inhibition above about 50%; inactive means the rest.

SMILES	L major viab	Diaph act CS	Diaph inh CS	Redox H2O2 prof	PfG6PD inh	G6PDH counter
CC1CCN(c2cc(Br)c([N+](=O)[O-])cc2F)CC1	x	x	x	x	12	x
O=C(NC(=S)N1CC1)c1ccccc1	x	x	x	x	-8	x
c1ccc(CCN2CCC(N3CCN(c4ccccc4)CC3)CC2)cc1	95*	0.9	11	-1	-1	0
c1coc(CN2Cc3ccccc3-n3nncc3C2)c1	x	x	x	x	-1	x
CCOC(=O)C1(CCc2ccccc2)CCN(C2CCSCC2)CC1	88*	1	2	0	-8	11
CC(C)[N+]12CCC(CC1)C(C(O)(c1ccccc1)c1ccccc1)C2 (centres undefined)	x	x	x	x	-7	x
O=[N+]([O-])c1ccc(N2CCNCC2)cc1N1CCCCC1	76*	1	2	0	-10	5
Cc1cc(Cl)ccc1C(=O)C1CCCN(C2CCSCC2)C1 (centres undefined)	85*	1.1	-7	-1	-8	14
COC(=O)C1=C(c2ccc(C(C)=O)cc2)C[C@@H]2CC[C@H]1N2C(=O)N1CCC(O)CC1	x	x	x	x	-9	x
CN(C)S(=O)(=O)c1cccc(C(=O)N2CCC(C(=O)O)(c3ccccc3)CC2)c1	x	x	x	x	-20	x
CCOc1ccccc1N=C1SCCCN1C	19	0.9	14	0	-7	6
c1cc(OCCN2CC2)ccn1	x	x	x	x	-6	x
COc1ccc(Cl)cc1C(=O)C1CCCN(CCO)C1 (centres undefined)	4	1.1	-9	-1	15	15
CCCCCCOc1ccc(CN2CCN(C)CC2)cc1	100*	0.8	17	1	2	-4
Cc1cccc(CN2CCCC(C(=O)c3ccc(C(F)(F)F)cc3)C2)n1 (centres undefined)	79*	1.1	-9	0	6	12
O=[N+]([O-])c1cccc(CN2CCN(Cc3ccc(Br)cc3)CC2)c1	87*	0.8	15	-3	5	6
Cc1c(Br)c(=O)oc2cc(OCC(=O)N3C[C@H]4C[C@@H](C3)c3cccc(=O)n3C4)ccc12	x	x	x	x	6	x
O=C(NC1(C(F)(F)F)Oc2ccc(Cl)cc2O1)N1CCC2(CC1)OCCO2 (centres undefined)	24	0.5	52*	0	7	44
COC(=O)C1=C(c2cccc(OCc3ccccc3)c2)C[C@@H]2CC[C@H]1N2C(=O)NCc1ccc2[nH]ccc2c1	x	x	x	x	0	x
CCC(C)NC(=O)c1c(N)n(CC2CCCO2)c2nc3ccccc3nc12 (centres undefined)	67*	0.6	40	-1	27	36
O=C1C2CCN(CC2)[C@@H]1Cc1ccc2ccccc2c1O	99*	0.9	9	3	30	-11
O=C1NC(=O)C2(CCCC2)C(=O)N1	x	x	x	x	-2	x
COc1ccc(/C=N/N=C(/N)N[N+](=O)[O-])c(OC)c1	-2	0.8	23	-4	-13	1
COC1CCC(OC2CC(C3(C)CCC4(CC(O)C(C)C(C(C)/C=C(\C)C(=O)C(C)CC(C)C(=O)O)O4)O3)OC3(OC(C4OC(O)(CO)C(C)CC4C)CC3C)C2C)OC1C (centres undefined)	x	x	x	x	5	x
CC(=O)O[C@@H]1/C=C/[C@](C)(O)C[C@@H](C)C/C=C/[C@H]2[C@@H]3O[C@]3(C)[C@@H](C)[C@H]3[C@H](Cc4ccccc4)NC(=O)[C@@]312	x	x	x	x	-9	x
CCOc1ccc(C(=O)OC2CC3CCC(C2)N3C)cc1 (centres undefined)	72*	1.1	-12	1	-8	9
Cc1ccc(C(C)C)c(OCC(=O)N2CCN(Cc3nc4cc([N+](=O)[O-])ccc4n3C)CC2)c1	97*	0.7	29	0	16	14
CCCCN(Cc1ccccc1)C1CCN(CCc2ccccc2)CC1	91*	0.9	7	1	3	10
